Assay results taken from ChEMBL document CHEMBL1154076, “New furanoflavanoids, intestinal alpha-glucosidase inhibitory and free-radical (DPPH) scavenging, activity from antihyperglycemic root extract of Derris indica (Lam.)” (Bioorg Med Chem, 2009).
Activity calls are given as the source filed them. The rule behind the calls is not given here.

Experiments:
[1] = Inhibition of rat alpha-glucosidase assessed as p-nitrophenol release at 50 ug/ml
Procedure, shortened: (§1)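 Crude enzyme is the sonicated supernatant of rat intestinal acetone powder in normal saline (100:1 w/v). Sample (5 mg/mL DMSO stock) in 100 mM phosphate buffer, pH 6.8, is preincubated 5 min with enzyme. p-Nitrophenyl-α-D-glucopyranoside (5 mM solution) is added, and p-nitrophenol is read at 405 nm after 5 min. Blanks omit substrate; the control is DMSO. Inhibition % = (1 − B/A) × 100. IC50 is taken by log regression over ≥5 dilutions. n = 3.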

[2] = test system: Radical scavenging activity; experiment: Antioxidant activity assessed as DPPH radical scavenging activity; type: functional
Procedure, shortened: (§2)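 DPPH (0.5 mM solution in absolute ethanol) is mixed with test sample (1 mg/mL DMSO stock) in 0.1 M Tris-HCl, pH 7.4. The mixture is shaken, kept in the dark for 30 min, and read at 517 nm. Scavenging % = (1 − B/A) × 100 versus a no-sample control. SC50 comes from logarithmic regression over at least five dilutions. n = 3.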

[3] = test system: Radical scavenging activity; experiment: Antioxidant activity against DPPH radical assessed as concentration required for 50% scavenging activity; type: functional; procedure, shortened: as §2
[4] = species on record: Rattus norvegicus; experiment: Inhibition of rat alpha-glucosidase assessed as p-nitrophenol release; procedure, shortened: as §1

Inhibition [1] [%] | Activity [4] [µM] | Compound | SC50 [2] | Scavenging [2] [%] | Activity [3] [µM]
8.6 | – | O=c1cc(-c2ccc3c(c2)OCO3)oc2c1ccc1occc12 [PONGAGLABRONE] | inactive | – | –
4.4 | – | COc1ccc(-c2cc(=O)c3c(O)cc(OC)cc3o2)cc1 [APIGENIN DIMETHYLETHER] | inactive | – | –
58.2 | 104 | COc1c(C(=O)/C=C(\O)c2ccccc2)ccc2occc12 [PONGAMOL] | – | 11.2 | –
28.7 | – | COc1cc(O)c2c(=O)cc(-c3ccccc3)oc2c1 [TECHTOCHRYSIN] | inactive | – | –
36.5 | – | COc1c2ccoc2cc2oc(-c3ccccc3)cc(=O)c12 [PINNATIN] | inactive | – | –
25.6 | 335 | O=c1cc(-c2ccc(O)c(O)c2)oc2c1ccc1occc12 | – | 55.1 | 84.6

Second part, the compound before the results:

Compound | Inhibition [1] [%] | Activity [4] [µM] | SC50 [2] | Scavenging [2] [%] | Activity [3] [µM]
COc1c(-c2ccccc2)oc2c(ccc3occc32)c1=O [KARANJIN] | 26.3 | – | inactive | – | –
COc1c(C(=O)/C=C(\O)c2ccc3c(c2)OCO3)ccc2occc12 [OVALITENONE] | 29.7 | – | inactive | – | –
COc1c(-c2ccc3c(c2)OCO3)oc2c3c(ccc2c1=O)OC(C)(C)C=C3 [PONGACHROMENE] | 22.8 | – | inactive | – | –
COc1c(-c2ccc3c(c2)OCO3)oc2cc(O)ccc2c1=O | 36 | – | – | 68.3 | 39
O=C(O)c1ccc2c(c1)OCO2 [PIPERONYLIC ACID] | 18.4 | – | – | 2.4 | –
COc1c(-c2ccc3c(c2)OCO3)oc2c(ccc3occc32)c1=O [PONGAPIN] | 21.4 | – | inactive | – | –
O=c1c(O)c(-c2ccc(O)c(O)c2)oc2c1ccc1occc12 | 37.9 | – | – | 64.9 | 21
COc1ccc2c(=O)c(OC)c(-c3ccc(OC)c(OC)c3)oc2c1 [FISETIN TETRAMETHYL ETHER] | 19.7 | – | inactive | – | –
